Measured values: ChEMBL document CHEMBL3352245, “Discovery of a series of aryl-N-(3-(alkylamino)-5-(trifluoromethyl)phenyl)benzamides as TRPA1 antagonists” (Bioorg Med Chem Lett, 2014)
Values after ≈ are worked out from the molar mass of the structure shown.

Legend:
[1] = tested on: Plasma; test: Fraction unbound in human plasma at 10 uM by equilibrium dialysis method; assay type: ADME, cell-free
Method in brief: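 Test compound at 10 μM in human plasma. Binding is measured by equilibrium dialysis.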

[2] = Intrinsic clearance in human liver microsomes at 1 uM in presence of NADPH; assay type: ADME; details: read-out: CLH
Method in brief: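 Incubated with human liver microsomes at 1 mg/mL protein plus NADPH. Test compound at 1 μM.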

[3] = target: Transient receptor potential cation channel subfamily A member 1 (Homo sapiens, UniProt O75762); test: Antagonist activity at human TRPA1 expressed in HEK293-TREx cells assessed as change in calcium level by Fluo-4NW assay; assay type: cell-based
Transient receptor potential cation channel subfamily A member 1, sequence (O75762 whole entry): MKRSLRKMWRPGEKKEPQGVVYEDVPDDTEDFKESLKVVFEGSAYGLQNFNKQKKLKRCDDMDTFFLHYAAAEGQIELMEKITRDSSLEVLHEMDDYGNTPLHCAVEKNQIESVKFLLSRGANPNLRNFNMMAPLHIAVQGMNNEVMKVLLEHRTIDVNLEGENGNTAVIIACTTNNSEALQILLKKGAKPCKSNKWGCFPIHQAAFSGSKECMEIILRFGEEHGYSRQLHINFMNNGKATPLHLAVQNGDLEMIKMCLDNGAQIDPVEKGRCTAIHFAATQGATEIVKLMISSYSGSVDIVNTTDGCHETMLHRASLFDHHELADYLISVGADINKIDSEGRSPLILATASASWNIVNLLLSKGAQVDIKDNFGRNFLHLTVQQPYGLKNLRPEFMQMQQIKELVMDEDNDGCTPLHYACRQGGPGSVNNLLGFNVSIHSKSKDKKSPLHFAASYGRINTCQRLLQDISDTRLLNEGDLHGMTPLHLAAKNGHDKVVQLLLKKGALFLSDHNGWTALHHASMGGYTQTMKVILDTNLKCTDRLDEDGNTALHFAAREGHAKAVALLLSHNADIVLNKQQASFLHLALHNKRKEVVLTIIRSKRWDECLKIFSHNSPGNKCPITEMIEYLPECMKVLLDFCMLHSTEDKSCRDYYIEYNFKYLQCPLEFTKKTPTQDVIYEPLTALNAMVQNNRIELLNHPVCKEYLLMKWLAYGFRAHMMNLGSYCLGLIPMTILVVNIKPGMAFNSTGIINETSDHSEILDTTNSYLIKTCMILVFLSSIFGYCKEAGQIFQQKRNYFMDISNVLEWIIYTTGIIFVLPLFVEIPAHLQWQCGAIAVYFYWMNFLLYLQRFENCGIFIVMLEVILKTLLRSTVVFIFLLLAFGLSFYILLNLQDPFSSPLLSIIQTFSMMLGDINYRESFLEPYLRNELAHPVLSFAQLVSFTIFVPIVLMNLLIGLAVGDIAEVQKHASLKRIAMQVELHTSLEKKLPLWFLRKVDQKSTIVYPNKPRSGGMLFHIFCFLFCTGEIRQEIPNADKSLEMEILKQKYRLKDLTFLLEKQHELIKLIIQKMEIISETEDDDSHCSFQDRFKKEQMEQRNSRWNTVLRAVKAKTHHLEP
Method in brief: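 Human receptor; values are means of at least 2 experiments, with replicate error within 20% of value.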

[4] = Apparent permeability from apical to basolateral across human Caco2 cells at pH 7.4 at 10 uM by Transwell assay; assay type: ADME, cell-based; details: Caco-2, pH 7.4
Method in brief: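 Caco-2 monolayer in a Transwell format. Compound at 10 μM is applied apically and apical-to-basolateral apparent permeability is measured at pH 7.4.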

[5] = Thermodynamic solubility of the compound in buffer at pH 7.4 by HPLC/UV detection method; assay type: physicochemical; details: read-out: Therm_solubility
Method in brief: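 Thermodynamic solubility in pH 7.4 buffer. Dissolved compound is quantified by HPLC with UV detection.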

[6] = target: T1, Cytochrome P450 1A2 (Homo sapiens, UniProt P05177); test: Competitive inhibition of CYP1A2 in human liver microsomes by LC-MS/MS analysis; assay type: ADME
T1 sequence (P05177 whole entry): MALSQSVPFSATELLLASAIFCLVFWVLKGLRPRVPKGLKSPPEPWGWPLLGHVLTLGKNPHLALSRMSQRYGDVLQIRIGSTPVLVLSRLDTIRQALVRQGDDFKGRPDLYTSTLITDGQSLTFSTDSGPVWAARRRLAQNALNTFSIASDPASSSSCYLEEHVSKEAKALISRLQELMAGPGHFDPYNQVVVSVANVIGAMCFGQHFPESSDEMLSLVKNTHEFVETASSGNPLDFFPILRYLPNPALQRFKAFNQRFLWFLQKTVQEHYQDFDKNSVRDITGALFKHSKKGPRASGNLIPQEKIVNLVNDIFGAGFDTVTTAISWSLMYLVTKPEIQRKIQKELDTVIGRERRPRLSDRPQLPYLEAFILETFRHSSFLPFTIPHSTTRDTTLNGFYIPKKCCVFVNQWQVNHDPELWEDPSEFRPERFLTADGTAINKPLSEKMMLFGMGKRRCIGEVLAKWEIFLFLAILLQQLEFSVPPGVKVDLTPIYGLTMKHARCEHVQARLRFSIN
Method in brief: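 Competitive inhibition screen in human liver microsomes using standard probe substrates. Metabolites are detected by LC-MS/MS. The panel also covered 2C9, 2C19, 2D6 and 3A4.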

[7] = target: CYP2D6 (Homo sapiens, UniProt P10635); test: Time-dependent inhibition of CYP2D6 in human liver microsomes at 10 uM by LC-MS/MS analysis; assay type: ADME
CYP2D6, sequence (P10635 whole entry): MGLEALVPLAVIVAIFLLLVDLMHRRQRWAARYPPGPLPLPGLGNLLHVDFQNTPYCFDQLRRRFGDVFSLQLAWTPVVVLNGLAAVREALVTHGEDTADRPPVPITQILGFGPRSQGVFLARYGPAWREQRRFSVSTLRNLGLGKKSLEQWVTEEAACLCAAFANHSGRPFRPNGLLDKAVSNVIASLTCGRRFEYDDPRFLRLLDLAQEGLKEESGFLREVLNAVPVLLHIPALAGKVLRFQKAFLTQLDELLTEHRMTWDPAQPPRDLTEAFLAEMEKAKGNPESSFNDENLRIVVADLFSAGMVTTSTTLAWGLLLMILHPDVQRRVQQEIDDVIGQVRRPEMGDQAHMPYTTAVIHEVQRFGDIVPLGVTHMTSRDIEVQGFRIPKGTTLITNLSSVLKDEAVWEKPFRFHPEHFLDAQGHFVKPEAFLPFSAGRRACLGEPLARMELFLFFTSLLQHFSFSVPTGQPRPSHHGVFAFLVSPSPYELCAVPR
Method in brief: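 IC50-shift screen for time-dependent inhibition in human liver microsomes with test compound at 10 μM. The panel also covered 1A2, 2C9 and 3A4.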

With CC(C)Nc1cc(NC(=O)c2c(F)cccc2F)cc(C(F)(F)F)c1 the Fu [1] was < 1%, the microsomal CLint at 1 µM [2] was 73 µL/min/mg and the IC50 [3] was 0.091 µM. It also gave a Papp A→B at 10 µM [4] of 6.9 ×10⁻⁶ cm/s and a solubility thermodynamic [5] of 1 µM (≈ 0.358 µg/mL).

An IC50 [3] of 2.7 µM was found for O=C(Nc1cc(NCc2cccs2)cc(C(F)(F)F)c1)c1cccs1 in this work.

An IC50 [3] of 2.9 µM was found for O=C(Nc1cc(NCc2ccccc2)cc(C(F)(F)F)c1)c1cccs1 in this work.

An IC50 [3] of 3.9 µM was found for O=C(Nc1cc(NCCc2ccccc2)cc(C(F)(F)F)c1)c1cccs1 in this work.

An IC50 [3] of 2.3 µM was found for COC(=O)Nc1cc(NC(=O)c2cccs2)cc(C(F)(F)F)c1 in this work.

For CCCN(CCC)c1cc(NC(=O)c2cccs2)cc(C(F)(F)F)c1, the IC50 [3] was > 32 µM.

An IC50 [3] of 1.3 µM was found for CC(C)C(C)Nc1cc(NC(=O)c2cccs2)cc(C(F)(F)F)c1 (stereo not given) in this work.

An IC50 [3] of 0.79 µM was found for CC(C)CNc1cc(NC(=O)c2cccs2)cc(C(F)(F)F)c1 in this work.

An IC50 [3] of 0.39 µM was found for CCCNc1cc(NC(=O)c2cccs2)cc(C(F)(F)F)c1 in this work.

An IC50 [3] of 0.29 µM was found for CC(C)Nc1cc(NC(=O)c2cccs2)cc(C(F)(F)F)c1 in this work.

With CCCNc1cc(NC(=O)c2ccccc2)cc(C(F)(F)F)c1 the Fu [1] was < 1%, the IC50 [6] was 0.14 µM and the microsomal CLint at 1 µM [2] was 154 µL/min/mg. For the same compound, the IC50 [3] was 0.2 µM, the inhibition at 10 µM [7] was 35% and the Papp A→B at 10 µM [4] was 6.2 ×10⁻⁶ cm/s. It also gave a solubility thermodynamic [5] of 8 µM (≈ 2.58 µg/mL).

With CCCNc1cc(NC(=O)c2ccccn2)cc(C(F)(F)F)c1 the IC50 [3] was > 32 µM.

An IC50 [3] of 0.94 µM was found for CCCNc1cc(NC(=O)c2cccnc2)cc(C(F)(F)F)c1 in this work.

An IC50 [3] of 2.6 µM was found for CCCNc1cc(NC(=O)c2ccncc2)cc(C(F)(F)F)c1 in this work.

An IC50 [3] of 1.4 µM was found for CCCNc1cc(NC(=O)c2ccc(F)cc2)cc(C(F)(F)F)c1 in this work.

An IC50 [3] of 1.2 µM was found for CCCNc1cc(NC(=O)c2ccc(F)c(F)c2)cc(C(F)(F)F)c1 in this work.

With CCCNc1cc(NC(=O)c2c(F)cccc2F)cc(C(F)(F)F)c1 the Fu [1] was < 1%, the IC50 [6] was 1.5 µM and the microsomal CLint at 1 µM [2] was 96 µL/min/mg. For the same compound, the IC50 [3] was 0.11 µM, the Papp A→B at 10 µM [4] was 2.7 ×10⁻⁶ cm/s and the solubility thermodynamic [5] was 7 µM (≈ 2.51 µg/mL).

In the case of CCCNc1cc(N)cc(C(F)(F)F)c1, the IC50 [3] is reported as > 32 µM.

With CCNc1cc(NC(=O)c2c(F)cccc2F)cc(C(F)(F)F)c1 the Fu [1] was < 1%, the microsomal CLint at 1 µM [2] was 115 µL/min/mg and the IC50 [3] was 0.074 µM. The solubility thermodynamic [5] was 5 µM (≈ 1.72 µg/mL).

For CCCN(C)c1cc(NC(=O)c2c(F)cccc2F)cc(C(F)(F)F)c1, the IC50 [3] was > 32 µM.

In the case of CCCOc1cc(NC(=O)c2c(F)cccc2F)cc(C(F)(F)F)c1, the IC50 [3] is reported as > 32 µM.

An IC50 [3] of 1.9 µM was found for CCCNc1cc(C)cc(NC(=O)c2c(F)cccc2F)c1 in this work.
